Assay results published in ChEMBL document CHEMBL1149605, “A para-amino substituent on the D-ring of green tea polyphenol epigallocatechin-3-gallate as a novel proteasome inhibitor and cancer cell apoptosis inducer” (Bioorg Med Chem, 2007).
Active and inactive are the calls of the source. The rule behind the calls is not given here.

Columns and labels:
[1] = tested on: Raji; assay: Increase in ubiquitinated protein bax level in leukemia Raji B cells after 24 hrs; format: functional, cell-based; conditions: Homo sapiens
In short: (§1)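 Raji B cells (RPMI, 10% FBS, 37 °C, 5% CO2) exposed to DMSO solvent or 25 μM compound for 4 or 24 h. Whole cell extracts immunoblotted with antibodies to IκB-α, p27, Bax and ubiquitin, with actin as loading control, and quantified by densitometry.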

[2] = tested on: Raji; assay: Increase in ubiquitinated protein IkBalpha level in leukemia Raji B cells after 4 hrs; format: functional, Homo sapiens; conditions: for Activity: Homo sapiens; in short: as §1
[3] = tested on: Raji; assay: Increase in ubiquitinated protein IkBalpha level in leukemia Raji B cells after 24 hrs; format: functional, cell-based; conditions: Homo sapiens; in short: as §1
[4] = tested on: Raji; assay: Increase in ubiquitinated protein bax level in leukemia Raji B cells after 4 hrs; format: functional, Homo sapiens; conditions: for Activity: Homo sapiens, TDE = time-dependent effect; in short: as §1
[5] = tested on: Raji; assay: Increase in ubiquitinated protein p27 level in leukemia Raji B cells after 24 hrs; format: functional, cell-based; conditions: Homo sapiens; in short: as §1
[6] = tested on: Raji; assay: Increase in ubiquitinated protein p27 level in leukemia Raji B cells after 4 hrs; format: functional, Homo sapiens; conditions: for Activity: Homo sapiens, TDE = time-dependent effect; in short: as §1
[7] = tested on: Raji; assay: Increase in cell death in leukemia Raji B cells at 25 um after 24 hrs; format: functional, Homo sapiens
In short: (§2)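 Raji B leukaemia cells grown in RPMI with 10% FBS, penicillin and streptomycin at 37 °C under 5% CO2. Treated with 25 μM compound or DMSO solvent for 24 h. Death scored by trypan blue dye exclusion: blue cells and cells with apoptotic morphology (shrinking, blebbing) on phase-contrast microscopy counted as dead.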

[8] = tested on: Raji; assay: Inhibition of chymotrypsin like activity of 20S proteasome in leukemia Raji B cells at 25 uM after 24 hrs; format: cell-based; conditions: Homo sapiens
In short: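 Raji B cells dosed at 25 μM for 4 or 24 h, then harvested and lysed. Whole cell extract (10 μg) incubated with Suc-Leu-Leu-Val-Tyr-AMC (40 μM) in 50 mM Tris-HCl pH 8 at 37 °C for 2.5 h. Released AMC read at ex 380/em 460 nm.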

[9] = tested on: Raji; assay: Induction of apoptosis in leukemia Raji B cells assessed as PARP1 ceavage after 24 hrs; format: functional, cell-based; conditions: Homo sapiens
In short: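 Raji B cells were treated with DMSO or 25 μM compound for 4 or 24 h. Whole cell extracts were immunoblotted with a polyclonal anti-PARP antibody to detect apoptosis-specific PARP cleavage, with densitometric quantification.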

[10] = tested on: 20S proteasome (Oryctolagus cuniculus); assay: Inhibition of chymotrypsin like activity of 20S proteasome at 50 uM
[11] = tested on: Raji; assay: Effect on apoptosis in leukemia Raji B cells assessed as increase in caspase 3 activation after 24 hrs; format: functional, Homo sapiens
In short: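 Raji B cells (RPMI, 10% FBS, 37 °C, 5% CO2) given 25 μM compound for 4 or 24 h, then harvested and lysed. Lysates incubated with Ac-DEVD-AMC (40 μM) for 2.5 h; caspase-3 activity read from fluorogenic substrate cleavage.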

[12] = tested on: Raji; assay: Inhibition of chymotrypsin like activity of 20S proteasome in leukemia Raji B cells at 25 uM after 4 hrs; format: cell-based; conditions: Homo sapiens
In short: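 Raji B cells treated with 25 μM compound for 4 h, then harvested and lysed. Whole-cell extract (10 μg) incubated with 40 μM Suc-Leu-Leu-Val-Tyr-AMC in 50 mM Tris-HCl pH 8 at 37 °C for 2.5 h. Free AMC read by fluorescence at 380 nm excitation and 460 nm emission.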

[13] = Inhibition of chymotrypsin like activity of 20S proteasome; set-up: species or system Homo sapiens
In short: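 Purified rabbit 20S proteasome (35 ng) incubated with the fluorogenic substrate Suc-Leu-Leu-Val-Tyr-AMC (40 μM), with or without compound. Chymotrypsin-like activity was read as substrate hydrolysis.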

[14] = tested on: Raji; assay: Induction of cell death in leukemia Raji B cells at 25 uM after 24 hrs; format: functional, Homo sapiens; in short: as §2

## CC(=O)Oc1cc(OC(C)=O)c2c(c1)O[C@H](c1cc(OC(C)=O)c(OC(C)=O)c(OC(C)=O)c1)[C@H](OC(=O)c1ccc(NC(=O)OC(C)(C)C)cc1)C2
[1]
  Activity: Active
[2]
  Fold change: 1.4
[3]
  Activity: Active
[4]
  Fold change: 3.5
[5]
  Activity: Active
[6]
  Fold change: 2.1
[7]
  Fold change: 5
[8]
  inhibition: 65%
[9]
  Activity: Active
[10]
  inhibition: < 20%
[11]
  Fold change: 5.5

## O=C(O[C@@H]1Cc2c(O)cc(O)cc2O[C@@H]1c1cc(O)c(O)c(O)c1)c1cc(O)c(O)c(O)c1 [EPIGALOCATECHIN GALLATE]
[12]
  inhibition: 4%
[13]
  IC50: 200 nM
[8]
  inhibition: 10%

## CC(=O)Oc1cc(OC(C)=O)c2c(c1)O[C@H](c1cc(OC(C)=O)c(OC(C)=O)c(OC(C)=O)c1)[C@H](OC(=O)c1cc(OC(C)=O)c(OC(C)=O)c(OC(C)=O)c1)C2
[10]
  inhibition: < 20%

## CC(=O)Oc1cc(OC(C)=O)c2c(c1)O[C@H](c1cc(OC(C)=O)c(OC(C)=O)c(OC(C)=O)c1)[C@H](OC(=O)c1ccc(N)cc1)C2
[1]
  Activity: Active
[2]
  Activity: inactive
[3]
  Activity: Active
[4]
  Fold change: 3.3
[5]
  Activity: Active
[6]
  Fold change: 2
[7]
  Fold change: 3.5
[8]
  inhibition: 39%
[9]
  Activity: Active
[10]
  inhibition: < 20%
[11]
  Fold change: 4.7

## Nc1ccc(C(=O)O[C@@H]2Cc3c(O)cc(O)cc3O[C@@H]2c2cc(O)c(O)c(O)c2)cc1
[2]; TDE = time-dependent effect
  Activity: tde
[4]
  Activity: tde
[6]
  Activity: tde
[13]
  IC50: 840 nM
[14]
  Activity: 10%

## CC(C)(C)OC(=O)Nc1ccc(C(=O)O[C@@H]2Cc3c(O)cc(O)cc3O[C@@H]2c2cc(O)c(O)c(O)c2)cc1
[2]; TDE = time-dependent effect
  Activity: tde
[4]
  Activity: tde
[6]
  Activity: tde
[13]
  IC50: 3850 nM
[14]
  Activity: 10%
